Test results taken from ChEMBL document CHEMBL3585302, “Synthesis and antibacterial activities of cadiolides A, B and C and analogues” (Bioorg Med Chem, 2015).
Activity calls are given as the source filed them. The rule behind the calls is not given here.

Columns and labels:
[1] = test system: Bacillus cereus; experiment: Antibacterial activity against Bacillus cereus CECT 148 assessed as inhibition of microbial growth at 125 ug/ml incubated for 18 hrs by 2-fold microtiter broth dilution method; type: functional, organism-based
Method in brief: (§1)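 Compounds in DMSO, ten 2-fold serial dilutions (125 down to 0.24 µg/mL tested). Bacteria at OD620 = 0.001 in Nutrient Broth mixed 1:1 with dilutions. Incubated overnight (18 h) at 28°C or 37°C according to strain. Growth read turbidimetrically at OD620. MIC is the lowest concentration giving complete growth inhibition. Triplicate runs. Tetracycline as reference.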

[2] = test system: Escherichia coli; experiment: Antibacterial activity against Escherichia coli CECT 405 assessed as inhibition of microbial growth at 125 ug/ml incubated for 18 hrs by 2-fold microtiter broth dilution method; type: functional, organism-based; method in brief: as §1
[3] = test system: Salmonella typhi; experiment: Antibacterial activity against Salmonella typhi CECT 409 assessed as inhibition of microbial growth at 125 ug/ml incubated for 18 hrs by 2-fold microtiter broth dilution method; type: functional, organism-based; conditions: Salmonella enterica subsp. enterica serovar Typhi
Method in brief: (§2)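 Compounds in DMSO, ten 2-fold serial dilutions (125 down to 0.24 µg/mL), mixed 1:1 with bacteria in Nutrient Broth at OD620 = 0.001. Incubated overnight (18 h) at 28 or 37 °C depending on strain. Growth read turbidimetrically at OD620; MIC is the lowest concentration completely inhibiting growth, per CLSI. Triplicate runs; tetracycline reference.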

[4] = test system: Enterococcus faecalis; experiment: Antibacterial activity against Enterococcus faecalis CECT 481 assessed as inhibition of microbial growth at 125 ug/ml incubated for 18 hrs by 2-fold microtiter broth dilution method; type: functional, organism-based; method in brief: as §1
[5] = test system: Staphylococcus aureus; experiment: Antibacterial activity against Staphylococcus aureus CECT 86 assessed as inhibition of microbial growth at 125 ug/ml incubated for 18 hrs by 2-fold microtiter broth dilution method; type: functional, organism-based; method in brief: as §1
[6] = test system: Bacillus subtilis; experiment: Antibacterial activity against Bacillus subtilis CECT 35 assessed as inhibition of microbial growth at 125 ug/ml incubated for 18 hrs by 2-fold microtiter broth dilution method; type: functional, organism-based; method in brief: as §1
[7] = test system: Escherichia coli; experiment: Antibacterial activity against Escherichia coli CECT 100 assessed as inhibition of microbial growth at 125 ug/ml incubated for 18 hrs by 2-fold microtiter broth dilution method; type: functional, organism-based; method in brief: as §1
[8] = test system: Pectobacterium carotovorum; experiment: Antibacterial activity against Erwinia carotovora CECT 225 assessed as inhibition of microbial growth at 125 ug/ml incubated for 18 hrs by 2-fold microtiter broth dilution method; type: functional, organism-based; method in brief: as §1
[9] = Cytotoxicity against human neutrophils assessed as reduction in cell viability at 100 uM incubated for 24 hrs by MTT assay; type: cell-based; conditions: neutrophil
Method in brief: (§3)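 Neutrophils from buffy coats of healthy donors were isolated by Ficoll-Hypaque gradient and seeded at 2 x 10⁵ cells/mL in supplemented RPMI. Exposed to 30 or 100 µM for 24 h at 37 °C, then MTT (2 mg/mL in PBS) added for 3 h. Formazan dissolved in DMSO and read at 560 and 630 nm. Mean ± SEM of n=6-9 independent experiments, compared against vehicle.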

[10] = Selectivity index, ratio of cytotoxicity against human neutrophils by MTT assay to antibacterial IC50 against Escherichia coli CECT 405; type: toxicity; conditions: read-out: Selectivity Index
[11] = Selectivity index, ratio of cytotoxicity against human neutrophils by annexin V-FITC and propidium iodide staining based cytofluorometry to antibacterial IC50 against Escherichia coli CECT 405; type: toxicity; conditions: read-out: Selectivity Index
[12] = Selectivity index, ratio of cytotoxicity against human neutrophils by annexin V-FITC and propidium iodide staining based cytofluorometry to antibacterial IC50 against Enterococcus faecalis CECT 481; type: toxicity; conditions: read-out: Selectivity Index
[13] = test system: Staphylococcus aureus; experiment: Antibacterial activity against Staphylococcus aureus CECT 86 assessed as inhibition of microbial growth incubated for 18 hrs by 2-fold microtiter broth dilution method; type: functional, organism-based; conditions: CECT 86, 18 h; method in brief: as §1
[14] = Selectivity index, ratio of cytotoxicity against human neutrophils by annexin V-FITC and propidium iodide staining based cytofluorometry to antibacterial IC50 against Staphylococcus aureus CECT 86; type: toxicity; conditions: read-out: Selectivity Index
[15] = Toxicity in human neutrophils assessed as induction of necrosis at 100 uM incubated for 24 hrs by annexin V-FITC and propidium iodide staining based cytofluorometry; type: cell-based; conditions: neutrophil
Method in brief: (§4)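 Freshly isolated donor neutrophils (2 x 10⁶ cells/mL stock, diluted into supplemented RPMI) cultured 24 h with 30 or 100 µM. Stained with annexin V-FITC/propidium iodide; 1 x 10⁴ cells analysed by flow cytometry. Gating: annexin V+/PI− apoptotic, V+/PI+ late apoptotic/necrotic, V−/PI− viable. Mean ± SEM, n=3, compared against vehicle.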

[16] = test system: Pectobacterium carotovorum; experiment: Antibacterial activity against Erwinia carotovora CECT 225 assessed as inhibition of microbial growth incubated for 18 hrs by 2-fold microtiter broth dilution method; type: functional, organism-based; conditions: CECT 225, 18 h; method in brief: as §1
[17] = Toxicity in human neutrophils assessed as cell survival at 30 uM incubated for 24 hrs by annexin V-FITC and propidium iodide staining based cytofluorometry; conditions: neutrophil; method in brief: as §4
[18] = Selectivity index, ratio of cytotoxicity against human neutrophils by MTT assay to antibacterial IC50 against Enterococcus faecalis CECT 481; type: toxicity; conditions: read-out: Selectivity Index
[19] = Selectivity index, ratio of cytotoxicity against human neutrophils by MTT assay to antibacterial IC50 against Salmonella typhi CECT 409; type: toxicity; conditions: read-out: Selectivity Index
[20] = test system: Escherichia coli; experiment: Antibacterial activity against Escherichia coli CECT 405 assessed as inhibition of microbial growth incubated for 18 hrs by 2-fold microtiter broth dilution method; type: functional, organism-based; conditions: CECT 405, 18 h; method in brief: as §1
[21] = test system: Escherichia coli; experiment: Antibacterial activity against Escherichia coli CECT 100 assessed as inhibition of microbial growth incubated for 18 hrs by 2-fold microtiter broth dilution method; type: functional, organism-based; conditions: CECT 100, 18 h; method in brief: as §1
[22] = test system: Salmonella typhi; experiment: Antibacterial activity against Salmonella typhi CECT 409 assessed as inhibition of microbial growth incubated for 18 hrs by 2-fold microtiter broth dilution method; type: functional, organism-based, Salmonella enterica subsp. enterica serovar Typhi; conditions: Salmonella enterica, CECT 409, 18 h; method in brief: as §2
[23] = Selectivity index, ratio of cytotoxicity against human neutrophils by MTT assay to antibacterial IC50 against Staphylococcus aureus CECT 86; type: toxicity; conditions: read-out: Selectivity Index
[24] = Cytotoxicity against human neutrophils assessed as reduction in cell viability at 30 uM incubated for 24 hrs by MTT assay; type: cell-based; conditions: neutrophil; method in brief: as §3
[25] = test system: Bacillus subtilis; experiment: Antibacterial activity against Bacillus subtilis CECT 35 assessed as inhibition of microbial growth incubated for 18 hrs by 2-fold microtiter broth dilution method; type: functional, organism-based; conditions: CECT 35, 18 h; method in brief: as §1
[26] = Toxicity in human neutrophils assessed as induction of apoptosis at 30 and 100 uM incubated for 24 hrs by annexin V-FITC and propidium iodide staining based cytofluorometry; type: cell-based; conditions: neutrophil; method in brief: as §4
[27] = test system: Enterococcus faecalis; experiment: Antibacterial activity against Enterococcus faecalis CECT 481 assessed as inhibition of microbial growth incubated for 18 hrs by 2-fold microtiter broth dilution method; type: functional, organism-based; conditions: CECT 481, 18 h; method in brief: as §1
[28] = Selectivity index, ratio of cytotoxicity against human neutrophils by annexin V-FITC and propidium iodide staining based cytofluorometry to antibacterial IC50 against Salmonella typhi CECT 409; type: toxicity; conditions: read-out: Selectivity Index
[29] = test system: Bacillus cereus; experiment: Antibacterial activity against Bacillus cereus CECT 148 assessed as inhibition of microbial growth incubated for 18 hrs by 2-fold microtiter broth dilution method; type: functional, organism-based; conditions: CECT 148, 18 h; method in brief: as §1

Row | SMILES | growth inhibition (GI) [1] | growth inhibition (GI) [2] | growth inhibition (GI) [3] | growth inhibition (GI) [4] | growth inhibition (GI) [5] | growth inhibition (GI) [6] | growth inhibition (GI) [7] | growth inhibition (GI) [8] | Activity [9] | selectivity ratio [10] | selectivity ratio [11] | selectivity ratio [12] | IC50 [13] [µM] | MIC [13] [µg/mL] | selectivity ratio [14] | Activity [15] [%] | MIC [16] [µg/mL] | Activity [17] | selectivity ratio [18] | selectivity ratio [19] | further results
1 | COc1ccc(C2=C(C(=O)c3ccc(O)cc3)C(=O)O/C2=C\c2ccc(O)cc2)cc1 | inactive | inactive | inactive | inactive | inactive | inactive | inactive | inactive |  |  |  |  |  |  |  |  |  |  |  |  | 
2 | COc1ccc(C2=C(C(=O)c3ccco3)C(=O)O/C2=C\c2ccc(O)cc2)cc1 | inactive | inactive | inactive | inactive | inactive | inactive | inactive | inactive |  |  |  |  |  |  |  |  |  |  |  |  | 
3 | COc1c(Br)cc(C2=C(C(=O)c3ccc(O)cc3)C(=O)O/C2=C\c2cc(Br)c(O)c(Br)c2)cc1Br | inactive | inactive | inactive | inactive | inactive | inactive | inactive | inactive |  |  |  |  |  |  |  |  |  |  |  |  | 
4 | O=C1O/C(=C\c2ccc(O)c(Br)c2)C(c2cc(Br)c(O)c(Br)c2)=C1C(=O)c1ccco1 |  |  |  |  |  |  |  |  | Toxic | 5 | 5 | 5 | 3.19 | 1.95 | 5 | 57 | 125 | Non-toxic | 5 | 5 | IC50 [20]: 6.38 µM; MIC [20]: 3.9 µg/mL; IC50 [21]: 25.6 µM; MIC [21]: 15.6 µg/mL; IC50 [22]: 3.19 µM; MIC [22]: 1.95 µg/mL; selectivity ratio [23]: 5; Activity [24]: Non-toxic; MIC [25]: 125 µg/mL; Activity [26]: Non-toxic; IC50 [27]: 3.19 µM; MIC [27]: 1.95 µg/mL; selectivity ratio [28]: 5; IC50 [29]: 6.38 µM; MIC [29]: 3.9 µg/mL
5 | COc1ccc(C2=C(C(=O)c3ccc(O)cc3)C(=O)O/C2=C\c2ccc(O)c(Br)c2)cc1Br | inactive | inactive | inactive | inactive | inactive | inactive | inactive | inactive |  |  |  |  |  |  |  |  |  |  |  |  | 
6 | O=C1O/C(=C\c2ccc(O)c(Br)c2)C(c2ccc(O)c(Br)c2)=C1C(=O)c1ccco1 |  |  |  |  |  |  |  |  | Toxic | 5 | 5 | 5 | 3.66 | 1.95 | 5 | 95 | 125 | Non-toxic | 5 | 5 | IC50 [20]: 3.66 µM; MIC [20]: 1.95 µg/mL; IC50 [21]: 29.4 µM; MIC [21]: 15.6 µg/mL; IC50 [22]: 3.66 µM; MIC [22]: 1.95 µg/mL; selectivity ratio [23]: 5; Activity [24]: Non-toxic; MIC [25]: 125 µg/mL; Activity [26]: Non-toxic; IC50 [27]: 3.66 µM; MIC [27]: 1.95 µg/mL; selectivity ratio [28]: 5; IC50 [29]: 3.66 µM; MIC [29]: 1.95 µg/mL
